# Measurements published in ChEMBL document CHEMBL2034936, “Discovery and extensive in vitro evaluations of NK-HDAC-1: a chiral histone deacetylase inhibitor as a promising lead” (J Med Chem, 2012).
# Active and inactive are the calls of the source. No cut-off for these calls is given here.
# Columns and labels:
# [1] = tested on: MDA-MB-231; experiment: cells; format: functional; settings: Homo sapiens, MDA-MB-231, 72 h
# [2] = target: Histone deacetylase; experiment: Inhibition of HDAC in human HeLa cell nuclear extracts using Ac-Arg-Gly-Lys(Ac)-AMC substrate by fluorimetry; format: protein assay
# [3] = tested on: HepG2; experiment: cells; format: functional; settings: Homo sapiens, HepG2, 72 h
# [4] = tested on: A549; experiment: cells; format: functional; settings: Homo sapiens, A549, 72 h
# [5] = cells; format: functional; settings: Homo sapiens, Hs-578T, 72 h
# [6] = tested on: A498; experiment: cells; format: functional; settings: Homo sapiens, A498, 72 h
# [7] = tested on: HT-29; experiment: Growth inhibition of human HT-29 cells after 72 hrs by MTS assay; format: functional; settings: HT-29, 72 h
# [8] = tested on: PC-3; experiment: cells; format: functional; settings: Homo sapiens, PC-3, 72 h
# [9] = tested on: OVCAR-8; experiment: cells; format: functional; settings: Homo sapiens, OVCAR-8, 72 h
# [10] = tested on: UACC-257; experiment: cells; format: functional; settings: Homo sapiens, UACC-257, 72 h
# [11] = tested on: NCI-H322M; experiment: Growth inhibition of human NCI-H322M cells after 72 hrs by MTS assay; format: functional
# [12] = tested on: SF-295; experiment: cells; format: functional; settings: Homo sapiens, SF-295, 72 h
# [13] = tested on: U-251; experiment: cells; format: functional; settings: Homo sapiens, U-251, 72 h
# [14] = tested on: COLO 205; experiment: Growth inhibition of human COLO205 cells after 72 hrs by MTS assay; format: functional; settings: COLO 205, 72 h
# [15] = tested on: IGROV-1; experiment: cells; format: functional; settings: Homo sapiens, IGROV-1, 72 h
# [16] = tested on: OVCAR-5; experiment: Growth inhibition of human OVCAR5 cells after 72 hrs by MTS assay; format: functional; settings: OVCAR-5, 72 h
# [17] = tested on: SK-MEL-2; experiment: cells; format: functional; settings: Homo sapiens, SK-MEL-2, 72 h
# [18] = tested on: OVCAR-4; experiment: cells; format: functional; settings: Homo sapiens, OVCAR-4, 72 h
# [19] = tested on: OVCAR-3; experiment: cells; format: functional; settings: Homo sapiens, OVCAR-3, 72 h
# [20] = tested on: SF-539; experiment: cells; format: functional; settings: Homo sapiens, SF-539, 72 h
# [21] = tested on: T47D; experiment: cells; format: functional; settings: Homo sapiens, 72 h
# [22] = tested on: HOP-92; experiment: cells; format: functional; settings: Homo sapiens, HOP-92, 72 h
# [23] = tested on: SN12C; experiment: cells; format: functional; settings: Homo sapiens, 72 h
# [24] = tested on: RXF 393; experiment: cells; format: functional; settings: Homo sapiens, RXF 393, 72 h
# [25] = tested on: NCI-H460; experiment: Growth inhibition of human NCI-H460 cells after 72 hrs by MTS assay; format: functional; settings: NCI-H460, 72 h
# [26] = tested on: SK-MEL-5; experiment: cells; format: functional; settings: Homo sapiens, SK-MEL-5, 72 h
# [27] = tested on: M14; experiment: cells; format: functional; settings: Homo sapiens, M14, 72 h
# [28] = tested on: SR; experiment: Growth inhibition of human SR cells after 72 hrs by MTS assay; format: functional
# [29] = tested on: HCT-116; experiment: Growth inhibition of human HCT116 cells after 72 hrs by MTS assay; format: functional; settings: HCT-116, 72 h
# [30] = tested on: DU-145; experiment: cells; format: functional; settings: Homo sapiens, DU-145, 72 h
# [31] = tested on: MDA-MB-435; experiment: cells; format: functional; settings: Homo sapiens, MDA-MB-435, 72 h
# [32] = tested on: KM12; experiment: cells; format: functional; settings: Homo sapiens, KM12, 72 h
# [33] = tested on: NCI-H522; experiment: cells; format: functional; settings: Homo sapiens, NCI-H522, 72 h
# [34] = tested on: MDA-MB-468; experiment: cells; format: functional; settings: Homo sapiens, MDA-MB-468, 72 h
# [35] = tested on: ACHN; experiment: cells; format: functional; settings: Homo sapiens, 72 h
# [36] = tested on: UO-31; experiment: cells; format: functional; settings: Homo sapiens, UO-31, 72 h
# [37] = tested on: A549; experiment: cells; format: functional; settings: Homo sapiens, A549, 72 h; remark: listed apart in the source
# [38] = tested on: LOX IMVI; experiment: cells; format: functional; settings: Homo sapiens, 72 h
# [39] = tested on: HL-60(TB); experiment: cells; format: functional; settings: Homo sapiens, HL-60, 72 h
# [40] = tested on: K562; experiment: cells; format: functional; settings: Homo sapiens, K562, 72 h
# [41] = tested on: SW-620; experiment: cells; format: functional; settings: Homo sapiens, SW-620, 72 h
# [42] = tested on: MDA-MB-231; experiment: cells; format: functional; settings: Homo sapiens, MDA-MB-231, 72 h; remark: listed apart in the source
# [43] = tested on: 786-0; experiment: cells; format: functional; settings: Homo sapiens, 786-0, 72 h
# [44] = tested on: EKVX; experiment: cells; format: functional; settings: Homo sapiens, 72 h
# [45] = tested on: BT-549; experiment: cells; format: functional; settings: Homo sapiens, BT-549, 72 h
# [46] = tested on: Malme-3M; experiment: cells; format: functional; settings: Homo sapiens, 72 h
# [47] = tested on: SNB-19; experiment: cells; format: functional; settings: Homo sapiens, SNB-19, 72 h
# [48] = tested on: SK-MEL-28; experiment: cells; format: functional; settings: Homo sapiens, SK-MEL-28, 72 h
# [49] = tested on: NCI-H226; experiment: cells; format: functional; settings: Homo sapiens, NCI-H226, 72 h
# [50] = tested on: MOLT-4; experiment: Growth inhibition of human MOLT4 cells after 72 hrs by MTS assay; format: functional; settings: MOLT-4, 72 h
# [51] = tested on: CCRF-CEM; experiment: Growth inhibition of human CCRF-CEM cells after 72 hrs by MTS assay; format: functional
# [52] = tested on: SF-268; experiment: cells; format: functional; settings: Homo sapiens, SF-268, 72 h
# [53] = tested on: SNB-75; experiment: Growth inhibition of human SNB75 cells after 72 hrs by MTS assay; format: functional; settings: SNB-75, 72 h
# [54] = tested on: TK-10; experiment: cells; format: functional; settings: Homo sapiens, TK-10, 72 h
# [55] = tested on: NCI-H23; experiment: cells; format: functional; settings: Homo sapiens, NCI-H23, 72 h
# [56] = tested on: HCT-15; experiment: cells; format: functional; settings: Homo sapiens, HCT-15, 72 h
# [57] = tested on: SK-OV-3; experiment: cells; format: functional; settings: Homo sapiens, SK-OV-3, 72 h
# [58] = cells; format: functional; settings: Homo sapiens, NCI/ADR-RES, 72 h
# [59] = tested on: MCF7; experiment: cells; format: functional; settings: Homo sapiens, MCF7, 48 h
# [60] = tested on: UACC-62; experiment: Growth inhibition of human UACC62 cells after 72 hrs by MTS assay; format: functional; settings: UACC-62, 72 h
# [61] = tested on: SW-620; experiment: cells; format: functional; settings: Homo sapiens, SW-620, 72 h; remark: listed apart in the source
# [62] = tested on: K562; experiment: cells; format: functional; settings: Homo sapiens, K562, 72 h; remark: listed apart in the source
# [63] = tested on: COLO 205; experiment: cells; format: functional; settings: Homo sapiens, COLO 205, 72 h
# [64] = tested on: PC-3; experiment: cells; format: functional; settings: Homo sapiens, PC-3, 72 h; remark: listed apart in the source
# [65] = tested on: OVCAR-3; experiment: cells; format: functional; settings: Homo sapiens, OVCAR-3, 72 h; remark: listed apart in the source
# [66] = target: Histone deacetylase (Homo sapiens) (UniProt Q13547+O15379+Q9UBN7+Q92769+Q9UQL6+Q8WUI4+Q9BY41+Q96DB2+P56524+Q9UKV0+Q969S8); experiment: Inhibition of HDAC in human MDA-MB-231 cells assessed as stimulation of histone H3 acetylation at 5 uM incubated for 24 hrs by Western blot; format: cell-based
# Summary of the method: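 MDA-MB-231 cells in 35-mm dishes, dosed 24 h at graded concentrations, then trypsinized and PBS-washed. Lysed in RIPA (50 mM Tris-HCl pH 7.5, protease and phosphatase inhibitors) for 30 min at 4 °C, then cleared at 12,000g. Lysate, 60 μg protein by BCA, run on SDS-PAGE and PVDF. Blotted with anti-acetyl-histone H3 and HRP anti-rabbit, read by ECL.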
compound,measurement,setting,value
NC(=O)CCC(c1nc2ccccc2o1)n1cc(/C=C/C(=O)NO)nn1 (racemic),GI50,[1],9.5 µM
same,IC50,[2],0.049 µM
same,GI50,[3],14 µM
same,GI50,[4],21.8 µM
CC(C)[C@H](c1nc2ccccc2o1)n1cc(/C=C/C(=O)NO)nn1,GI50,[5],1.3 µM
same,GI50,[6],0.26 µM
same,GI50,[7],0.22 µM
same,GI50,[8],0.28 µM
same,GI50,[9],0.24 µM
same,GI50,[10],0.23 µM
same,GI50,[11],0.25 µM
same,GI50,[12],0.31 µM
same,GI50,[13],0.34 µM
same,GI50,[14],0.25 µM
same,GI50,[15],0.19 µM
same,GI50,[16],0.4 µM
same,GI50,[17],0.35 µM
same,GI50,[18],2.8 µM
same,GI50,[19],0.47 µM
same,GI50,[20],0.75 µM
same,GI50,[21],0.5 µM
same,GI50,[22],0.07 µM
same,GI50,[23],0.79 µM
same,GI50,[24],0.35 µM
same,GI50,[25],0.39 µM
same,GI50,[26],0.25 µM
same,GI50,[27],0.41 µM
same,GI50,[28],0.35 µM
same,GI50,[29],0.18 µM
same,GI50,[30],0.35 µM
same,GI50,[31],0.24 µM
same,GI50,[32],0.41 µM
same,GI50,[33],0.13 µM
same,GI50,[34],0.25 µM
same,IC50,[2],0.031 µM
same,GI50,[35],0.47 µM
same,GI50,[36],0.23 µM
same,GI50,[37],0.3 µM
same,GI50,[38],0.16 µM
same,GI50,[39],0.28 µM
same,GI50,[40],0.28 µM
same,GI50,[41],0.29 µM
same,GI50,[42],0.91 µM
same,GI50,[43],0.34 µM
same,GI50,[44],0.68 µM
same,GI50,[45],0.28 µM
same,GI50,[46],0.063 µM
same,GI50,[47],0.85 µM
same,GI50,[48],0.52 µM
same,GI50,[49],1.3 µM
same,GI50,[50],0.3 µM
same,GI50,[51],0.35 µM
same,GI50,[52],0.63 µM
same,GI50,[53],0.41 µM
same,GI50,[54],0.16 µM
same,GI50,[55],0.35 µM
same,GI50,[56],0.96 µM
same,GI50,[57],0.26 µM
same,GI50,[58],0.095 µM
same,GI50,[59],0.45 µM
same,GI50,[60],0.4 µM
O=C(/C=C/c1cn(Cc2nc3ccccc3s2)nn1)NO,GI50,[61],1.5 µM
same,IC50,[2],0.041 µM
same,GI50,[62],2.6 µM
same,GI50,[3],8.8 µM
same,GI50,[4],2.1 µM
same,GI50,[63],1.5 µM
same,GI50,[64],2.9 µM
same,GI50,[65],3.6 µM
same,histone H3 acetylation activity (active/not active),[66],inactive
CCC(C)C(c1nc2ccccc2o1)n1cc(/C=C/C(=O)NO)nn1 (racemic),GI50,[1],0.19 µM
same,IC50,[2],0.004 µM
same,GI50,[3],1.7 µM
same,GI50,[4],0.52 µM
O=C(/C=C/c1cn(C/C=C/c2ccccc2)nn1)NO,GI50,[61],0.48 µM
same,IC50,[2],0.104 µM
same,GI50,[62],0.55 µM
same,GI50,[3],3.2 µM
same,GI50,[4],1.9 µM
same,GI50,[63],1.1 µM
same,GI50,[64],1.3 µM
same,GI50,[65],1.1 µM
O=C(O)CC(c1nc2ccccc2o1)n1cc(/C=C/C(=O)NO)nn1 (racemic),GI50,[1],> 20 µM
same,IC50,[2],0.14 µM
same,GI50,[3],> 20 µM
same,GI50,[4],> 20 µM
